Calls of active or inactive are those of the source. No cut-off for these calls is given here.

The target of assay [1] is T1, Retinoic acid receptor RXR-alpha (Mus musculus, UniProt P28700).
T1 sequence (P28700 whole entry): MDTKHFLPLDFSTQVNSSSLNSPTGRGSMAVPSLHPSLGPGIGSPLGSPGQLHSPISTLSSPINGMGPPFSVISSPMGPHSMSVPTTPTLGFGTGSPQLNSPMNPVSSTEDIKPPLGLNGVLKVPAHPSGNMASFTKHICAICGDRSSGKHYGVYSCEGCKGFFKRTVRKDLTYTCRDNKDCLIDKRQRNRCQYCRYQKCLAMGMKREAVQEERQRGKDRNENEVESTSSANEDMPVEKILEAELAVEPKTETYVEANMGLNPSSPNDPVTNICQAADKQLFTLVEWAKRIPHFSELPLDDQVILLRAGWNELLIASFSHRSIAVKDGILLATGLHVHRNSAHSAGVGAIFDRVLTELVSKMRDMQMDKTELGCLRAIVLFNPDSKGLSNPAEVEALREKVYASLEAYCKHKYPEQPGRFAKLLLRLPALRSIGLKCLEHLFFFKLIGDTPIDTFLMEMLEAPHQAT
The experiment in a line: Transactivation of Gal4-LBD fused mouse RXRalpha (218 to 467) transfected in african green monkey CV1 cells assessed as luciferase activity at after 6 hrs by Dual-light chemiluminescent assay. Type of assay: cell-based, CV-1.

Another assay has as its system MIA PaCa-2. The experiment in a line: Antiproliferative activity against human MIAPaCa2 cells at 4 uM after 48 hrs by MTT assay. Type of assay: functional. The note with it: MIA PaCa-2, 48 h. The gist of the method:
(§1)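 Epithelial cancer lines came from ATCC and were seeded the day before in complete medium: PC-3, SkOV3 and A549 at 3,000/well; MiaPaCa-2 and BxPC-3 at 4,000; T-47D and MDA-MB-468 at 5,000. Medium was switched to 0.5% FBS just before exposure to 4 μM. Read-out was MTT (4 h, 37 °C), SDS/HCl solubilisation, A595 minus cell-free blank. Growth inhibition was taken versus DMSO (≤0.1% v/v) controls, ≥2 experiments in triplicate.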

In another assay the test system is PC-3. The experiment in a line: Antiproliferative activity against human PC3 cells at 4 uM after 48 hrs by MTT assay. The note with it: PC-3, 48 h. The assay is classed as functional. The gist of the method:
as §1

In assay [2] the test system is Jurkat. The experiment in a line: Antiproliferative activity against human Jurkat T cells at 2 uM after 48 hrs by MTT assay. Type of assay: functional, cell-based. The essentials:
(§2)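 Jurkat T cells were resuspended at 10^5 cells/mL in RPMI with 0.5% FBS (10,000/well) and seeded immediately before dosing at 62.5 nM–2 μM for two days. Viability was read by MTT (4 h, 37 °C), formazan dissolved in 10% SDS/10 mM HCl, A595 with cell-free background subtracted. Values are relative to DMSO controls (≤0.1% v/v); at least two experiments in triplicate.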

A further assay has as its system BXPC-3. The experiment in a line: Antiproliferative activity against human BxPC3 cells at 4 uM after 48 hrs by MTT assay. The assay is classed as functional. As to conditions: BXPC-3, 48 h. The gist of the method: as §1
The subject of a further assay is A549. The experiment in a line: Antiproliferative activity against human A549 cells at 4 uM after 72 hrs by MTT assay. Type of assay: functional. As to conditions: A549, 72 h. The essentials: as §1
The subject of assay [3] is Jurkat. The assay is described as follows: Induction of apoptosis in human Jurkat T cells assessed as induction of DEVDase activity at 4 uM after 4 hrs by fluorescence assay. The assay is classed as functional, cell-based. The essentials:
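Jurkat cells (40,000/well, 10^6 cells/mL, RPMI with 0.5% FBS) were treated for 4 h; controls got 0.1% DMSO. Lysis was in CE buffer (PIPES pH 7, NP-40, cytochalasin B, protease inhibitors) for 30 min at 4 °C. Lysates were mixed with 2x caspase buffer (HEPES pH 7.4, CHAPS, sucrose) holding 100 μM Ac-DEVD-AFC and incubated at 37 °C for 30 min. AFC was read every 2 min, ex 390/em 510 nm.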

Assay [4] concerns the target T2, Retinoic acid receptor RXR-alpha (Mus musculus) (UniProt P28700).
T2 sequence (whole entry): T1 sequence (P28700 whole entry)
The assay is described as follows: Transactivation of Gal4-LBD fused mouse RXRalpha (218 to 467) transfected in african green monkey CV1 cells assessed as luciferase activity at 2 uM after 6 hrs by Dual-light chemiluminescent assay relative to LGD1069. The assay is classed as cell-based. The note with it: CV-1.

Assay [5] deals with Jurkat. The assay is described as follows: Antiproliferative activity against human Jurkat T cells at 62.5 nM after 48 hrs by MTT assay. The assay is classed as functional, cell-based. The gist of the method: as §2
Assay [6] addresses T2, Retinoic acid receptor RXR-alpha (Mus musculus). The experiment in a line: Transactivation of Gal4-LBD fused mouse RXRalpha (218 to 467) transfected in african green monkey CV1 cells assessed as luciferase activity at 2 uM after 6 hrs by Dual-light chemiluminescent assay relative to 9-cis-retinoic acid. The assay is classed as cell-based. The note with it: CV-1. The essentials:
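Transfected CV-1 cells carried Gal4-LBD constructs: hRARα 156–462, hRARβ 169–448, hRARγ 178–454 or mRXRα 218–467. Transfection used 10 ng Gal4-LBD, 100 ng UAS-luciferase and 25 ng β-gal vector. After 16 h the medium was changed to 5% charcoal-treated FBS. Cells were stimulated with 2 μM analog for 6 h (RARα, RARβ, RXRα) or 20 h (RARγ). Reference agonists were 1 μM atRA (RARα) and 1 μM 9cRA (RXRα). Luciferase and β-galactosidase were read by chemiluminescence.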

Assay [7] deals with Jurkat. The assay is described as follows: Antiproliferative activity against human Jurkat T cells after 48 hrs by MTT assay.

For the compound `COCCOCOc1cc(C)c(-c2ccc(CC(=O)O)cc2Cl)cc1C12CC3CC(CC(C3)C1)C2`, the EC50 in assay [1] turned out to be 1.14 µM. In addition, the inhibition at 4 µM in the assay on MIA PaCa-2 is 6.3%; with PC-3 it was 52.2%; with BXPC-3, 14%; with A549, 7.9%. Moreover, in the assay on Jurkat [2], the result was Active.

Regarding `COCCOCOc1cc(C)c(-c2ccc3cc(C(=O)O)ccc3c2Cl)cc1C12CC3CC(CC(C3)C1)C2`, the concentration giving a half-maximal response (EC50) in assay [1] worked out at 0.667 µM. Further, the inhibition at 4 µM with MIA PaCa-2 was 63.7%; with PC-3 it was 97.6%; with BXPC-3, 70.2%; in the assay on A549 it was 88.1%. The result with Jurkat [3] was Active. Moreover, the Activity in assay [4] and in assay [6] was 45% each time. In addition, the result in the assay with Jurkat [5] was inactive. This compound registered a concentration for half-maximal inhibition (IC50) with Jurkat [7] of 0.707 µM.

Values taken from ChEMBL document CHEMBL1158389, “Highly twisted adamantyl arotinoids: synthesis, antiproliferative effects and RXR transactivation profiles” (Eur J Med Chem, 2009).
